According to ChEMBL document CHEMBL1142960, “Synthesis and structure-activity relationships for 2,4-dinitrobenzamide-5-mustards as prodrugs for the Escherichia coli nfsB nitroreductase in gene therapy” (J Med Chem, 2007):
Values after ≈ are worked out from the molar mass of the structure shown.

How the values were obtained:
[1] = Partition coefficient at pH 7.4 by shake-flask method; assay type: physicochemical; settings: octanol/water
In short: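 Octanol-water partition coefficient by shake-flask at pH 7.4, reported with SEM.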

V79 [2] = assay: Antiproliferative activity against chinese hamster wild-type V79 NTR-ve cells after 18 hrs; assay type: functional, cell-based; settings: Cricetulus griseus, V79, 18 h
V79 [3] = assay: Antiproliferative activity against chinese hamster V79 NTRpuro cells after 18 hrs; assay type: functional, cell-based; settings: Cricetulus griseus, V79, 18 h
V79 [4] = assay: Selectivity ratio of IC50 for V79 NTR-ve cells to IC50 for V79 NTRpuro cells; assay type: functional, Cricetulus griseus
EMT6 [5] = assay: Antiproliferative activity against mouse wild type EMT6 NTR-ve cells after 18 hrs; assay type: functional, cell-based; settings: EMT6, 18 h
EMT6 [6] = assay: Antiproliferative activity against mouse EMT6 NTRpuro cells after 18 hrs; assay type: functional, cell-based; settings: EMT6, 18 h
EMT6 [7] = assay: Selectivity ratio of IC50 for EMT6 NTR-ve cells to IC50 forEMT6 NTRpuro cells; assay type: functional, Mus musculus
WiDr [8] = assay: Antiproliferative activity against human wild type WiDr NTR-ve cells after 18 hrs; assay type: functional, cell-based
WiDr [9] = assay: Antiproliferative activity against human WiDr NTRneo cells after 18 hrs; assay type: functional, cell-based
WiDr [10] = assay: Selectivity ratio of IC50 for WiDr NTR-ve cells to IC50 for WiDr NTRneo cells; assay type: functional, Homo sapiens
[11] = Antiproliferative activity against human wild type Skov3 NTR-ve cells after 18 hrs; assay type: functional, cell-based
V79 [12] = assay: Clonogenic survival of V79 NTRoua cells after 5 hrs by MCL assay; assay type: functional, Cricetulus griseus
[13] = Antiproliferative activity against human Skov3 NTRneo cells after 18 hrs; assay type: functional, cell-based; settings: SK-OV-3, 18 h
[14] = Selectivity ratio of IC50 for Skov3 NTR-ve cells to IC50 for Skov3 NTRneo cells; assay type: functional, Homo sapiens
V79 [15] = assay: Clonogenic survival of 3% V79 NTRpuro cells in co-cultures with 97% V79 NTRoua after 5 hrs by MCL assay; assay type: functional, Cricetulus griseus
In short: (§1)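 Multicellular layer cocultures of 3% V79-NTRpuro activators and 97% V79oua NTR-ve targets (ouabain-resistant), exposed to prodrug for 5 h. MCLs were then trypsin-dissociated and plated in ouabain or puromycin selective media for clonogenic survival. C10 (10% survival) interpolated for activators and targets; AC/TC ratio derived. Mean with SEM or range over independent experiments.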

V79 [16] = assay: Clonogenic survival of 97% V79 NTRoua cells in co-cultures with 3% V79 NTRpuro cells after 5 hrs by MCL assay; assay type: functional, Cricetulus griseus; in short: as §1
[17] = Toxicity in ip dosed CD1 nude mouse in DMSO/PEG; assay type: organism-based; settings: in vivo
In short: (§2)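 Maximum tolerated dose (MTD) determined in CD-1 nude mice after a single i.p. injection of prodrug, given in the vehicle named in each line.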

EMT6 [18] = assay: Antitumor activity against mixed mouse EMT6/EMT6 NTRpuro cells injected in CD1 nude mouse assessed as cell kill at 178 umol/kg, ip in DMSO/PEG after 18 hrs; assay type: functional
[19] = Solubility in alpha MEM; assay type: physicochemical
In short: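 Solubility (mM) in α-MEM with 5% fetal calf serum at ambient temperature, measured by HPLC.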

[20] = Stability in alpha MEM at 37 degC after 24 hrs; assay type: physicochemical; settings: read-out: Stability
In short: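 Percent parent compound remaining, by HPLC, after holding in α-MEM with 5% fetal calf serum at 37 °C for 24 h.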

[21] = Toxicity in ip dosed CD1 nude mouse in DMSO; assay type: organism-based; settings: in vivo; in short: as §2
V79 [22] = assay: Clonogenic survival ratio of 3% V79 NTRpuro cells to 97% V79 NTRoua cells in co-culture; assay type: functional, Cricetulus griseus; in short: as §1
WiDr [23] = assay: Antitumor activity against mixed human 10% WiDr NTRneo/ 90% WiDr tumor cells injected in CD1 nude mouse assessed as growth delay at 1330 umol/kg, ip in DMSO; assay type: functional
In short: (§3)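 WiDr-NTRneo tumours (100% NTR+ve, or 1:9 NTR+ve:NTR-ve mixtures) in CD-1 nude mice, given a single i.p. dose at MTD. Read-out is median growth delay to 15 mm mean diameter, plus tumours not palpable 100 days after treatment. Aziridine given at 200 µmol/kg as positive control in every experiment.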

WiDr [24] = assay: Antitumor activity against human 100% WiDr NTRneo tumor cells injected in CD1 nude mouse assessed as growth delay at 1330 umol/kg, ip in DMSO; assay type: functional; in short: as §3
[25] = Toxicity in ip dosed CD1 nude mouse in DMA/PEG; assay type: organism-based; settings: in vivo; in short: as §2
EMT6 [26] = assay: Antitumor activity against mixed mouse EMT6/EMT6 NTRpuro cells injected in CD1 nude mouse assessed as cell kill at 133 umol/kg, ip in DMA/PEG after 18 hrs; assay type: functional
EMT6 [27] = assay: Antitumor activity against mixed mouse EMT6/EMT6 NTRpuro cells injected in CD1 nude mouse assessed as cell kill at 133 umol/kg, ip in DMSO after 18 hrs; assay type: functional
EMT6 [28] = assay: Antitumor activity against mixed mouse EMT6/EMT6 NTRpuro cells injected in CD1 nude mouse assessed as cell kill at 237 umol/kg, ip in DMSO after 18 hrs; assay type: functional

| SMILES | logD [1] | IC50 (V79 [2]) [µM] | IC50 (V79 [3]) [µM] | Ratio IC50 (V79 [4]) | IC50 (EMT6 [5]) [µM] | IC50 (EMT6 [6]) [µM] | Ratio IC50 (EMT6 [7]) | IC50 (WiDr [8]) [µM] | IC50 (WiDr [9]) [µM] | Ratio IC50 (WiDr [10]) | IC50 [11] [µM] | Activity (V79 [12]) [µM] | IC50 [13] [µM] | Ratio IC50 [14] | Activity (V79 [15]) [µM] | Activity (V79 [16]) [µM] | solubility [19] [µM] | remaining at 24 h [20] [%] | MTD [21] [µmol/kg] | Ratio (V79 [22]) | other results |
| --- | --- | --- | --- | --- | --- | --- | --- | --- | --- | --- | --- | --- | --- | --- | --- | --- | --- | --- | --- | --- | --- |
| O=C(NCCCO)c1cc(N(CCCl)CCCl)c([N+](=O)[O-])cc1[N+](=O)[O-] | 1.49 | 555 | 7.7 | 77 | 422 | 1.02 | 477 | 518 | 10 | 51 | 948 | 3300 | 6.5 | 146 | 95 | 150 | 4100 (≈ 1680 µg/mL) | 108 |  |  | MTD [17]: 178 µmol/kg; LCK (EMT6 [18]): 0.44 |
| CS(=O)(=O)OCCN(CCI)c1cc(C(N)=O)c([N+](=O)[O-])cc1[N+](=O)[O-] | 0.74 | 101 | 0.29 | 311 | 79 | 0.17 | 529 | 70 | 0.41 | 172 | 97 | >200 | 0.31 | 328 | 4.2 | 12 | 200 (≈ 100 µg/mL) | 72 | 1330 | 0.35 | Activity (WiDr [23]): 15 days; Activity (WiDr [24]): >82 days |
| O=C(NCCO)c1cc(N(CCCl)CCCl)c([N+](=O)[O-])cc1[N+](=O)[O-] | 1.38 | 312 | 12 | 59 | 570 | 1.52 | 386 | 666 | 10 | 65 | 1250 | >1000 | 5.9 | 230 | 95 | 210 | 1000 (≈ 395 µg/mL) |  |  |  | MTD [25]: 133 µmol/kg; LCK (EMT6 [26]): >2.02 |
| O=C(NO)c1cc(N(CCCl)CCCl)c([N+](=O)[O-])cc1[N+](=O)[O-] | 1.22 | 51 | 1.36 | 42 | 96 | 0.88 | 110 | 111 | 2.01 | 55 | 200 | >1400 | 1.57 | 124 | 43 | >300 | 1400 (≈ 514 µg/mL) | 91 | 133 |  | LCK (EMT6 [27]): 0.38 |
| CS(=O)(=O)OCCN(CCBr)c1cc(C(=O)NCC(O)CO)c([N+](=O)[O-])cc1[N+](=O)[O-] (stereo not drawn) | -0.05 | 733 | 1 | 1660 | 712 | 1.6 | 527 | 804 | 3 | 272 | 1110 | >1300 | 1.7 | 640 | 70 | >1300 | 1300 (≈ 688 µg/mL) | 63 | 1330 | <0.05 | Activity (WiDr [23]): 9 days; Activity (WiDr [24]): 55 days |
| NC(=O)c1cc(N(CCCl)CCBr)c([N+](=O)[O-])cc1[N+](=O)[O-] | 1.61 | 139 | 0.59 | 237 | 150 | 0.1 | 2190 | 150 | 0.69 | 236 | 226 | >300 | 0.84 | 280 | 3.4 | 8.2 | 630 (≈ 249 µg/mL) | 62 | 237 |  | LCK (EMT6 [28]): >3.02 |
